In series [1] the test system is RAW264.7. The experiment in a line: Downregulation of VEGFA mRNA expression in mouse RAW264.7 cells after 48 hrs by qRT-PCR analysis relative to DMSO. In kind it is functional, cell-based. The gist of the method:
(§1)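 RAW264.7 macrophages were treated 48 h with compound at 0.08, 0.4 or 2.0 μM, or DMSO vehicle. Total RNA was extracted with TRIzol and transcripts were quantified by qRT-PCR using gene-specific primers. Run three times, each in triplicate.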

The species named for series [2] is Homo sapiens. As to the kind of experiment: Selectivity ratio of IC50 for recombinant human PDGFRbeta expressed in baculovirus to IC50 for recombinant human His-tagged CSF1R cytoplasmic domain (538 to 910 residues) expressed in baculovirus.
Series [3] deals with Ephrin type-A receptor 8 (Homo sapiens) (UniProt P29322). The experiment in a line: Inhibition of recombinant human EPHA8 (Q608 to C920 residues) expressed in bacterial expression system at 100 nM by KINOMEscan assay relative to control.
Chain of Ephrin type-A receptor 8 (Homo sapiens) (P29322 whole entry, the tested form may be a part): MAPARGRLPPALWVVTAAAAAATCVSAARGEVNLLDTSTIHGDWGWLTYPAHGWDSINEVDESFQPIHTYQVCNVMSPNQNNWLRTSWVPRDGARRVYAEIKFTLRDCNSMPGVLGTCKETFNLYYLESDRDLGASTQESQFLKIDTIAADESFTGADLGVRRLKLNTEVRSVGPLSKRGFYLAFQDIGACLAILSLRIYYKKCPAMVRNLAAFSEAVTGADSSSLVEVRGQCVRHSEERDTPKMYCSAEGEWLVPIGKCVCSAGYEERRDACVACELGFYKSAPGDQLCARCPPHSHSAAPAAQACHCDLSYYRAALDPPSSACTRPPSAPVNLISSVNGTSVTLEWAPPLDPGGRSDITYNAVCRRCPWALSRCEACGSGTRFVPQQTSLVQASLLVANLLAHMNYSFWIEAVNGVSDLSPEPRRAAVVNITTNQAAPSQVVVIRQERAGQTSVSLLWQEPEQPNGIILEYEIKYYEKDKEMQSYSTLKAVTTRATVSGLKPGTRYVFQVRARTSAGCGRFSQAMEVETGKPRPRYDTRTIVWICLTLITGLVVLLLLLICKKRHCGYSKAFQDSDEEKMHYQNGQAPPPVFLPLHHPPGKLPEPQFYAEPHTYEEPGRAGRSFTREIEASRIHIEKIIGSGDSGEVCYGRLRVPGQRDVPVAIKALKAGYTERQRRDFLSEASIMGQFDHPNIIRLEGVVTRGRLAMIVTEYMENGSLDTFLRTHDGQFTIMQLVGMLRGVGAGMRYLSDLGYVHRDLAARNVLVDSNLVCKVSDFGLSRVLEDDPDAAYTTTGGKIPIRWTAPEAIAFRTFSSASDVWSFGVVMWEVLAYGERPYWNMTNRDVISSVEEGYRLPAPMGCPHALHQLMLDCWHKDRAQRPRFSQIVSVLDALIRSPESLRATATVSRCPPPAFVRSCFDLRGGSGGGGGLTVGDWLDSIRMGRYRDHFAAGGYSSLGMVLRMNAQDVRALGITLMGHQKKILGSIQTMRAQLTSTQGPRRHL
The target of series [4] is T1, Macrophage colony-stimulating factor 1 receptor (Mus musculus) (UniProt P09581).
T1 sequence (whole entry): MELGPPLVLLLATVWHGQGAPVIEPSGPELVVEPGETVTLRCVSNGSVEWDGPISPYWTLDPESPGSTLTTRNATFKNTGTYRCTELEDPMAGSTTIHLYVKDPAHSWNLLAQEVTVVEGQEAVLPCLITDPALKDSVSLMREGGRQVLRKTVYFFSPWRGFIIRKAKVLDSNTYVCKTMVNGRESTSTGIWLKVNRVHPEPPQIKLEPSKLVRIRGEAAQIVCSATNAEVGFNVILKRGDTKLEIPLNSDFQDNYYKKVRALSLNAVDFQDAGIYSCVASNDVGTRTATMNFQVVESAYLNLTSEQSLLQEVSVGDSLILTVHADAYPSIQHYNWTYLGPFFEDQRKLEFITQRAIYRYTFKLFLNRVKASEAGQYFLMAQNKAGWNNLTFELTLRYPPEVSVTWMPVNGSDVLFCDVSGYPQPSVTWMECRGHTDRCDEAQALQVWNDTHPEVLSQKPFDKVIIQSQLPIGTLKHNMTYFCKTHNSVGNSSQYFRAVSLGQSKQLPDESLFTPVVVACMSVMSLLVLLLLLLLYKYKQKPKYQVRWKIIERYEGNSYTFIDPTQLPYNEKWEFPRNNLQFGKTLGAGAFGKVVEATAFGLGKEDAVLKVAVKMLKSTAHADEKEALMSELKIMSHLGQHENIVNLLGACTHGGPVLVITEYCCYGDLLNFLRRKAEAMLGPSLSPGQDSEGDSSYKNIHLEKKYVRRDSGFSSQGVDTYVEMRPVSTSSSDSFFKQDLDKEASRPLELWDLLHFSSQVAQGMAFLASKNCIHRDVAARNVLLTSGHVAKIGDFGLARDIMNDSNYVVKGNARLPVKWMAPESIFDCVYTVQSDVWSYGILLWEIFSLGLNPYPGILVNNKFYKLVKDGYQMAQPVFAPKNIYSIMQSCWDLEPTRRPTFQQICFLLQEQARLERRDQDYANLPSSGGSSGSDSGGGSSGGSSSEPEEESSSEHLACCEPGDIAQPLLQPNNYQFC
The experiment in a line: Inhibition of CSF1R in mouse RAW264.7 cells assessed as suppression of AKT phosphorylation preincubated for 6 hrs followed by CSF1 stimulation for 20 mins by Western blot analysis. The class given is cell-based. The procedure, abridged:
(§2)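 RAW264.7 cells were seeded, incubated overnight and treated 6 h with graded compound concentrations, then stimulated 20 min with CSF-1 (50 ng/mL). Lysates were run on 8−12% SDS-PAGE and immunoblotted for p-CSF1R (Tyr723), CSF1R, p-AKT, AKT and GAPDH. Bands were quantified and normalized to GAPDH. Mean ± SEM of at least three experiments.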
(Immunoblotting shows a protein as a band on a membrane.)

For series [5], the target named is Macrophage colony-stimulating factor 1 receptor (Homo sapiens, UniProt P07333). As to the kind of experiment: Inhibition of recombinant human His-tagged CSF1R cytoplasmic domain (538 to 910 residues) expressed in baculovirus using tyr4 peptide as substrate after 1 hr by FRET-based Z'-Lyte assay. The procedure, abridged: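 Z′-Lyte FRET assay with CSF1R or EGFR and 2 μM Tyr4 peptide substrate in 1× kinase buffer. ATP was supplied as a 100 μM solution, a stock and not the final concentration. Compounds were 3-fold serially diluted in DMSO. Reaction ran 1 h at room temperature, followed by 1 h development and a stop reagent. Phospho-peptide, no-ATP and DMSO controls were included. IC50 by curve fitting; mean of at least three independent experiments.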
Chain of Macrophage colony-stimulating factor 1 receptor (P07333 whole entry, the tested form may be a part): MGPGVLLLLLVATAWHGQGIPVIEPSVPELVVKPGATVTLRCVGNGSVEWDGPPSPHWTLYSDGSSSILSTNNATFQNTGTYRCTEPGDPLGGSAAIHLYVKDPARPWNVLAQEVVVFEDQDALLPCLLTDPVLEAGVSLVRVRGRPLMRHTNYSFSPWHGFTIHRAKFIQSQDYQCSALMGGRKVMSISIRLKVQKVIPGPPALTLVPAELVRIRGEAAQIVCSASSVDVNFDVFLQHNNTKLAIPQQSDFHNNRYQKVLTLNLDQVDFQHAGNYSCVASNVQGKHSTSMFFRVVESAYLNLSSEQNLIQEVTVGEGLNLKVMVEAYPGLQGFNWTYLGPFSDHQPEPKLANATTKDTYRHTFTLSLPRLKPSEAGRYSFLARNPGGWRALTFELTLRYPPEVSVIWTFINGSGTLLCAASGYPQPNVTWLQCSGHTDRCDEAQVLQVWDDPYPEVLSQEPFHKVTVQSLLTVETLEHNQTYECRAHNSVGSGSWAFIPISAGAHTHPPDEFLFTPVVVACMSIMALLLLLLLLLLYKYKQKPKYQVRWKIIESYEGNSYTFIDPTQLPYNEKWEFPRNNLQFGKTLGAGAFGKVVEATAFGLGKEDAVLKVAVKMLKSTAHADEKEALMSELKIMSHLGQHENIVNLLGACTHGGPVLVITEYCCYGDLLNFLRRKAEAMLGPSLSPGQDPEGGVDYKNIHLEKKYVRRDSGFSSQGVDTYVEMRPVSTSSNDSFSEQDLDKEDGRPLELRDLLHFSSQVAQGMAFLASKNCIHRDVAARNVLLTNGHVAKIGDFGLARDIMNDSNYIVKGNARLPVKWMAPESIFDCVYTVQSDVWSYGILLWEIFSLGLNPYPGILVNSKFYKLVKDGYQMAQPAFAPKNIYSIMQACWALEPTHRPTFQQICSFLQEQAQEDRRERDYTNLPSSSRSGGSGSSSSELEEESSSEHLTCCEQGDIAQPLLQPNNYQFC

In series [6] the test system is RAW264.7. The experiment in a line: Downregulation of ARG1 mRNA expression in mouse RAW264.7 cells after 48 hrs by qRT-PCR analysis relative to DMSO. The class given is functional, cell-based. The procedure, abridged:
as §1
In general terms: In qPCR the cycle at which signal appears reflects the starting amount.

Series [7] concerns RAW264.7. As to the kind of experiment: Inhibition of protumorigenic potential of mouse RAW264.7 cells assessed as abrogation of human LNCAP cell growth enhancement of macrophages at 0.4 uM co-cultured for 48 hrs by CCK8 assay relative to control. The class given is functional. Conditions: RAW264.7, 48 h. The gist of the method: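 LNCaP cells, (2−4) × 10^5, were seeded in the lower transwell chamber. After 2 h, (1−2) × 10^6 RAW264.7 cells were added in a 0.4 μm insert. Compound at 0.016–2.0 μM was added to the top chamber and cells were cocultured 48 h at 37 °C. LNCaP cells were then imaged and counted by CCK8. Run three times, each in triplicate.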
On the technique in general: Tetrazolium assays rely on reduction of a dye to a coloured formazan, in cell work by metabolically active cells.

Series [8] is described as follows: AUC (0 to infinity) in Sprague-Dawley rat at 5 mg/kg, iv measured up to 72 hrs by LC/MS analysis. In kind it is ADME, organism-based. Further details: dose 5 mg/kg, time infinity, route intravenous. Conditions: in vivo. The procedure, abridged: (§3)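 Male Sprague-Dawley rats, 4–6 weeks old, acclimatised 1 week, were dosed iv at 5 mg/kg or by oral gavage at 25 mg/kg. Vehicle was 2% DMSO, 4% EtOH, 4% castor oil, 90% H2O. Blood was drawn by orbital sinus puncture from 2 min to 72 h into heparinized tubes. Plasma was assayed by LC/MS with propranolol as internal standard. Three animals per group.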

For series [9], the target named is Platelet-derived growth factor receptor beta (Homo sapiens, UniProt P09619). As to the kind of experiment: Inhibition of recombinant human PDGFRbeta expressed in baculovirus using poly (4:1 Glu, Tyr) peptide as substrate after 1 hr by ADP-Glo assay.
Chain of Platelet-derived growth factor receptor beta (P09619 whole entry, the tested form may be a part): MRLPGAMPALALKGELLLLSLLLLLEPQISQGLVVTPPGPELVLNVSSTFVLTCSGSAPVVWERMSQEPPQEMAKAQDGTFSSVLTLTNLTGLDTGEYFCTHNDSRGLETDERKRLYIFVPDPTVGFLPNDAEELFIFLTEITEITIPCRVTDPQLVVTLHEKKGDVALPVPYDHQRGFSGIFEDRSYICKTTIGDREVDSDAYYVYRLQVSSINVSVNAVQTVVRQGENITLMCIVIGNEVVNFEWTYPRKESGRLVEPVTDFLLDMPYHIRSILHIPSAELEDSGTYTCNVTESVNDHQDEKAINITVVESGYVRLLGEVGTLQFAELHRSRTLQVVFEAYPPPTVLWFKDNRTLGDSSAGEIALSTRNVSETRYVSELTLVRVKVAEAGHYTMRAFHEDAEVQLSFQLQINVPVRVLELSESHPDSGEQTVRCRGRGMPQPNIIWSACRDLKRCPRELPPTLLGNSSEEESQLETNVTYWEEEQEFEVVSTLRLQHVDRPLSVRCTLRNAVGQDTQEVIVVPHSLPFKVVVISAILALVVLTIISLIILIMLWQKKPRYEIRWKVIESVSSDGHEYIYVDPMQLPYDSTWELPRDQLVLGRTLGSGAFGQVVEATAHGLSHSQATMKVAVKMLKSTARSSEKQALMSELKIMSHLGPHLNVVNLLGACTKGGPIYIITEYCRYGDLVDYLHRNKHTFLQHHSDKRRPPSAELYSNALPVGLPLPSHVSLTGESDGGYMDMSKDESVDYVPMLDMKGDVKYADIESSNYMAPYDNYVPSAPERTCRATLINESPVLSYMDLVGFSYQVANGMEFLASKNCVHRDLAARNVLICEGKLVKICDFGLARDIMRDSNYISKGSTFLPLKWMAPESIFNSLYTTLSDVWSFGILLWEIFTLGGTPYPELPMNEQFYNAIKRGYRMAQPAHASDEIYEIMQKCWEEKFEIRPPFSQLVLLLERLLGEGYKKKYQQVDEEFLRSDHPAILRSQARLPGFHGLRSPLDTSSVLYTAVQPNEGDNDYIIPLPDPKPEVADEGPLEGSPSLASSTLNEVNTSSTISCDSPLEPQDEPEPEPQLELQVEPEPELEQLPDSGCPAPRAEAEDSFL
The species entered for series [10] is Homo sapiens. As to the kind of experiment: Selectivity ratio of IC50 for recombinant cytoplasmic human His-tagged KIT expressed in baculovirus to IC50 for recombinant human His-tagged CSF1R cytoplasmic domain (538 to 910 residues) expressed in baculovirus.
For series [11], the target named is T1, Macrophage colony-stimulating factor 1 receptor (Mus musculus). As to the kind of experiment: Inhibition of CSF1R phosphorylation in mouse RAW264.7 cells assessed as reduction in AKT phosphorylation at 80 nM preincubated for 6 hrs followed by CSF1 stimulation for 20 mins by Western blot analysis relative to control. In kind it is cell-based. The gist of the method: as §2

Series [12] concerns the target Tyrosine-protein kinase ABL1 (Homo sapiens) (UniProt P00519). As to the kind of experiment: Inhibition of human ABL1 (S229 to K512 residues) expressed in mammalian expression system at 100 nM by KINOMEscan assay relative to control.
The subject of the next series is Rattus norvegicus. As to the kind of experiment: Apparent clearance in Sprague-Dawley rat at 25 mg/kg administered via oral gavage measured up to 72 hrs by LC/MS analysis. In kind it is ADME, organism-based. Conditions: in vivo, iv, 5 mg/kg, in the assay text read “5 mg/kg administered intravenously” for “25 mg/kg administered via oral gavage”. The gist of the method:
as §3

Chain of Tyrosine-protein kinase ABL1 (Homo sapiens) (P00519 whole entry, the tested form may be a part): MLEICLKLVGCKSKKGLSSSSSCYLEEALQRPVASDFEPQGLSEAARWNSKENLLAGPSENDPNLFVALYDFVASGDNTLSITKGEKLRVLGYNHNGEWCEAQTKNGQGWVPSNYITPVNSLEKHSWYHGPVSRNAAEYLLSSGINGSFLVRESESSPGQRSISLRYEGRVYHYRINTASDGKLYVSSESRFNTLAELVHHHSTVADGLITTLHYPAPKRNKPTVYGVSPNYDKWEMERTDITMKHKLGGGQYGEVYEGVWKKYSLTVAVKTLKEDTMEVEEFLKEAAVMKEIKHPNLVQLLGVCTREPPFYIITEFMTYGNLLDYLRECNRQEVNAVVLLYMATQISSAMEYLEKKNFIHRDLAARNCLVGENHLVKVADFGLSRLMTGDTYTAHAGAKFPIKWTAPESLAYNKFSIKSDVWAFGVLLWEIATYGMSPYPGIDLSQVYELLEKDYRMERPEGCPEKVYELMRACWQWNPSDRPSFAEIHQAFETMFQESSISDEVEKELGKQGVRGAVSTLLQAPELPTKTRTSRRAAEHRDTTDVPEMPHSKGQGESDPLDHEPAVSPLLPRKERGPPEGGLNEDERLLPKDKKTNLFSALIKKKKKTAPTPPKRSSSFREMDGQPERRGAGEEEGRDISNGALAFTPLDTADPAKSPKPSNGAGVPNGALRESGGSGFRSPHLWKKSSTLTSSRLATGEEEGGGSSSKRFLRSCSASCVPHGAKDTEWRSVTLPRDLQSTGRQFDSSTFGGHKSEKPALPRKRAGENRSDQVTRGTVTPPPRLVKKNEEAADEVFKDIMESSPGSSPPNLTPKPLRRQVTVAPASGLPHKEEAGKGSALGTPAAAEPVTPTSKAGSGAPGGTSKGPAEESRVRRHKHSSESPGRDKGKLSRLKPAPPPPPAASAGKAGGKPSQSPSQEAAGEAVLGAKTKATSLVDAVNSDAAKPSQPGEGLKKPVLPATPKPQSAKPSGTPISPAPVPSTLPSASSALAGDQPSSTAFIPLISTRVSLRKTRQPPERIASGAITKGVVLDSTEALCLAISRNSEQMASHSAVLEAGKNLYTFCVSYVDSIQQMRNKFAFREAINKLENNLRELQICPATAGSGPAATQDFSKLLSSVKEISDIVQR

Usually inhibition stands for the relative decrease from the control value, in per cent. For orientation: IC50 means the concentration that inhibits the measured activity by half. One may read the AUC(0-inf) as total exposure, with the tail of the curve extrapolated. Read a high AUC(0-inf) as high exposure. For `CCC(=O)N1CC[C@H](N2C(=O)N(c3cc(OC)ccc3Cl)Cc3cnc(Nc4ccc(N5CCN(C6COC6)CC5)c(C)c4)nc32)C1`, the Activity entry with RAW264.7 [1] and in the series with RAW264.7 [6] was “Dose-dependent effect” throughout. The Ratio IC50 in the series filed under Homo sapiens [2] and in the series listed under Homo sapiens [10] was 10 to 35 in each case. Also, the inhibition in [3] was > 90%; in series [4], “Dose-dependent effect”; in [11] it was 50%; in series [12], > 90%. In addition, the concentration for half-maximal inhibition (IC50) in series [5] stood at 3 nM; in [9], 106 nM. Besides, the inhibition at 0.4 µM with RAW264.7 [7] worked out at 85%. Besides, the total exposure AUC(0-inf) in series [8] turned out to be 2910 ng·h/mL. For the same compound, in the series on Rattus norvegicus, the “CL(app)” value came out at 1.73 L/h/kg.

The record behind these values is ChEMBL document CHEMBL4033795, “Design, Synthesis, and Structure-Activity Relationship Study of 2-Oxo-3,4-dihydropyrimido[4,5- d]pyrimidines as New Colony Stimulating Factor 1 Receptor (CSF1R) Kinase Inhibitors” (J Med Chem, 2018).
